Series [1] concerns Vaccinia virus. Briefly: Antiviral activity against vaccinia virus IHD-J in BSC40 cells by CPE assay. The format is functional, organism-based. The following applies: Orthopoxvirus vaccinia, BSC-40.
The next series deals with Cowpox virus. Briefly: Antiviral activity against cowpox virus by CPE assay. The series is classed as functional, organism-based.
Series [2] can be described thus: Cytotoxicity against vaccinia virus IHD-J infected BSC40 cells. The format is cell-based, Macaca mulatta. As to conditions: rhesus monkey, BSC-40 cells infected with vaccinia virus IHD-J.
In another series the test system is Monkeypox virus. Put plainly: Antiviral activity against monkeypox virus by CPE assay. The format is functional, organism-based.
Another series concerns Camelpox virus. Briefly: Antiviral activity against camelpox virus by CPE assay. The format is functional, organism-based.
The test system of series [3] is Variola virus. Briefly: Antiviral activity against variola virus BUT virus by CPE assay. The series is classed as functional, organism-based.
Series [4] deals with Variola virus. Put plainly: Antiviral activity against variola virus BSH virus by CPE assay. The series is classed as functional, organism-based.
Series [5] in a line: Metabolic stability in monkey Liver S9 fraction. As to conditions: rhesus monkey. The format is ADME, subcellular, Macaca mulatta. In a few lines:
(§1)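 Compound was incubated with liver S-9 extracts from each species, with NADPH added. Loss of parent compound was followed by LC/MS and reported as half-life in minutes.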

Series [6] can be described thus: Metabolic stability in rat Liver S9 fraction. The series is classed as ADME, subcellular. In a few lines:
as §1

The nature of series [7]: Metabolic stability in mouse Liver S9 fraction. The series is classed as ADME, subcellular. An outline of the steps: as §1
Series [8] can be described thus: Metabolic stability in dog Liver S9 fraction. The format is ADME, subcellular, Canis lupus familiaris. In a few lines: as §1
The nature of series [9]: Metabolic stability in human Liver S9 fraction. The series is classed as ADME, subcellular. An outline of the steps: as §1
Series [10] concerns Vaccinia virus. Put plainly: Antiviral activity assessed as inhibition of extracellular virus formation in vaccinia virus IHD-J infected BSC40 cells at 5 uM after 24 hrs. The series is classed as functional, organism-based. The following applies: Orthopoxvirus vaccinia, BSC-40.
Series [11] in a line: Tmax in rat at 2 mg/kg, po. As to conditions: in vivo. On the set-up: dose 2 mg/kg, route oral. The format is ADME, organism-based. An outline of the steps: (§2)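 Rats were dosed orally in 0.75% Methocell/1% Tween vehicle, and a separate intravenous arm was run to derive bioavailability. Plasma concentration–time data gave Tmax, Cmax, AUC, t1/2, clearance, Vss and %F.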
A short description of series [12]: Cmax in rat at 2 mg/kg, po. The format is ADME, organism-based. The arrangement: dose 2 mg/kg, route oral. The following applies: in vivo. In a few lines: as §2
Series [13] can be described thus: AUC in rat at 2 mg/kg, po. The format is ADME, organism-based. As to conditions: plasma. The arrangement: dose 2 mg/kg, route oral. An outline of the steps: as §2
Series [14] is described as follows: Half life in rat at 2 mg/kg, po. The series is classed as ADME, organism-based. As to conditions: in vivo. On the set-up: dose 2 mg/kg, route oral. In a few lines: as §2
Series [15] is described as follows: Clearance in rat at 2 mg/kg, po. The format is ADME, organism-based. The arrangement: dose 2 mg/kg, route oral. As to conditions: in vivo. An outline of the steps:
as §2

Another series has as its system Rattus norvegicus. Briefly: Volume of distribution at steady state in rat at 2 mg/kg, po. As to conditions: in vivo. The format is ADME, organism-based. The arrangement: dose 2 mg/kg, route oral. An outline of the steps:
as §2

The nature of series [16]: Oral bioavailability in rat at 2 mg/kg, po. The series is classed as ADME, organism-based. As to conditions: in vivo. An outline of the steps:
as §2

A further series relates to Mus musculus. Briefly: Toxicity in mouse at 2000 mg/kg after 28 days. The series is classed as organism-based. The arrangement: dose 2000 mg/kg. As to conditions: in vivo, 672 h. In a few lines: (§3)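 Animals received 28-day repeat dosing, and the no observable adverse effect level (NOAEL) was determined.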
The next series relates to Cynomolgus monkey. Put plainly: Toxicity in cynomolgus monkey at 600 mg/kg after 28 days. The following applies: in vivo, 672 h. The format is organism-based, Macaca fascicularis. The arrangement: dose 600 mg/kg. An outline of the steps: as §3
A further series has as its system Human alphaherpesvirus 1. Briefly: Antiviral activity against HSV1 KOS by plaque reduction assay. The series is classed as functional, organism-based. As to conditions: Human alphaherpesvirus 1, KOS.
In the next series the test system is Human betaherpesvirus 5. Briefly: Antiviral activity against human cytomegalovirus AD169 by plaque reduction assay. The following applies: Human betaherpesvirus 5, AD169. The series is classed as functional, organism-based. For orientation: Plaque reduction counts the foci of infection that form in a cell layer.
Series [17] has as its system Respiratory syncytial virus. Put plainly: Antiviral activity against RSV A by plaque reduction assay. The format is functional, organism-based. The following applies: human respiratory syncytial virus.
The subject of series [18] is Bovine viral diarrhea virus 1. Briefly: Antiviral activity against BVDV NADL by plaque reduction assay. The series is classed as functional, organism-based. The following applies: Bovine viral diarrhea virus isolates and strains.
The subject of another series is Rotavirus. Briefly: Antiviral activity against rotavirus by plaque reduction assay. The format is functional, organism-based.

The source made the active and inactive calls.

The term EC50 denotes the concentration at which the effect is half-maximal. A word on the CC50: it is the concentration at which the toxic effect on the cells reaches its halfway point. For `O=C(NN1C(=O)[C@@H]2C3C=CC(C4CC43)[C@@H]2C1=O)c1ccccc1Cl` (stereo partly specified), the values for the concentration for a half-maximal effect (EC50) in the series on Vaccinia virus [1] and in the series with Cowpox virus were 3000 nM and over 20000 nM, respectively. The compound further registered a CC50 in series [2] of over 100000 nM.

Consider `O=C(NN1C(=O)[C@@H]2C3C=CC(C4CC43)[C@@H]2C1=O)c1cccc(Cl)c1` (stereo partly specified), for which the EC50 in the series with Vaccinia virus [1] is 40 nM; in the series with Cowpox virus, 600 nM. The half-maximal cytotoxic concentration (CC50) in series [2] is over 100000 nM.

In turn, `Nc1ccc(C(=O)NN2C(=O)[C@@H]3C4C=CC(C5CC54)[C@@H]3C2=O)cc1` (stereo partly specified) yielded a 50% effective concentration (EC50) in the series with Vaccinia virus [1] of 7700 nM. For the same compound, the half-maximal cytotoxic concentration (CC50) in series [2] is over 92000 nM.

As for `O=C(NN1C(=O)[C@@H]2C3C=CC(C4CC43)[C@@H]2C1=O)c1cccc(Br)c1` (stereo partly specified), a half-maximal response with Vaccinia virus [1] (EC50) required 50 nM. Moreover, in [2], the 50% cytotoxic concentration (CC50) was over 100000 nM.

Turning to `O=C(NN1C(=O)[C@@H]2C3CCC(C4CC43)[C@@H]2C1=O)c1ccc(C(F)(F)F)cc1` (stereo partly specified), the EC50 in the series with Vaccinia virus [1] was 20 nM; with Monkeypox virus, 80 nM; in the series with Camelpox virus, 30 nM; in the series with Variola virus [3], 10 nM; with Variola virus [4] it was 200 nM. In series [2], the CC50 was over 100000 nM.

For the compound `O=C(NN1C(=O)[C@@H]2C3C=CC(C4CC43)[C@@H]2C1=O)c1ccncc1` (stereo partly specified), the EC50 with Vaccinia virus [1] worked out at 500 nM; in the series on Monkeypox virus it was 150 nM; in the series on Camelpox virus, 110 nM; in the series with Variola virus [3], 220 nM; in the series on Variola virus [4] it was 400 nM. The compound further came in with a CC50 in series [2] of over 100000 nM.

In general, half-life refers to the time needed for the level to fall by half in the phase considered. As usually defined, the Tmax is the time from dosing to the highest level. Broadly, the Cmax is the highest concentration seen after dosing. By AUC is commonly meant concentration integrated over time. By CL/F is commonly meant the apparent clearance, not corrected for the fraction that reaches the circulation. By bioavailability is commonly meant the share of a dose that reaches the circulation, judged against a reference dose that is usually intravenous. For `O=C(NN1C(=O)[C@@H]2C3C=CC(C4CC43)[C@@H]2C1=O)c1ccc(C(F)(F)F)cc1` (stereo partly specified), the half-life was over 3.33 h in series [5]; over 3.33 h in series [6]; over 3.33 h in [7]; over 3.33 h in series [8]; over 3.33 h in series [9]; 4.2 h in series [14]. Further, the EC50 is 40 nM in the series with Vaccinia virus [1]; 10 nM in the series with Monkeypox virus; 10 nM in the series with Camelpox virus; 20 nM in the series on Variola virus [3]; 50 nM in the series on Variola virus [4]; over 40000 nM in the series with Human alphaherpesvirus 1. For the same compound, the EC50 (in the series on Human betaherpesvirus 5; in series [17]; in series [18]; in the series with Rotavirus) was over 40000 nM throughout. Besides, the cytotoxic concentration (CC50) in [2] was over 100000 nM. Further, in the series with Vaccinia virus [10], the outcome was Active. The time of peak concentration (Tmax) in series [11] was 2.2 h. Also, the Cmax in [12] was found to be 920 ng/mL. In series [13], this compound registered an exposure (AUC) of 6100 ng·h/mL. The CL/F in [15] is 8.67 mL/min/kg. The Vss in the series on Rattus norvegicus worked out at 0.6 L/kg. In series [16], this compound registered a bioavailability of 31%. The Activity entry with Mus musculus and in the series on Cynomolgus monkey was “Non-toxic” throughout.

In the case of `O=C(NN1C(=O)[C@@H]2C3C=CC(C4CC43)[C@@H]2C1=O)c1ccc(Br)cc1` (stereo partly specified), the half-life in series [5] is over 3.33 h; in [6], over 3.33 h; in [7], over 3.33 h; in series [8] it was over 3.33 h; in series [9], 0.95 h. Further, the EC50 was 20 nM in the series with Vaccinia virus [1]; 10 nM in the series with Monkeypox virus; 10 nM in the series on Camelpox virus; 20 nM in the series on Variola virus [3]; 50 nM in the series with Variola virus [4]. The cytotoxic concentration (CC50) in series [2] was over 100000 nM.

For `CN(C)c1ccc(C(=O)NN2C(=O)[C@@H]3C4C=CC(C5CC54)[C@@H]3C2=O)cc1` (stereo partly specified), the midpoint of the response in the series with Vaccinia virus [1], the EC50, lay at 2000 nM. The half-maximal cytotoxic concentration (CC50) in series [2] is over 100000 nM.

As to `O=C(NN1C(=O)[C@@H]2C3C=CC(C4CC43)[C@@H]2C1=O)c1ccccn1` (stereo partly specified), the half-maximal effective concentration (EC50) in the series with Vaccinia virus [1] is over 20000 nM; in the series with Monkeypox virus, over 16000 nM; in the series with Camelpox virus, 4200 nM; in the series on Variola virus [3], 10000 nM; in the series with Variola virus [4], over 20000 nM. For the same compound, the CC50 in [2] is over 100000 nM.

In the series with Vaccinia virus [1], `Cc1cc(C(=O)NN2C(=O)[C@@H]3C4C=CC(C5CC54)[C@@H]3C2=O)[nH]n1` (stereo partly specified) had a half-maximal effective concentration (EC50) of 7100 nM. This compound also came in with a CC50 in series [2] of over 100000 nM.

On to `O=C(NN1C(=O)[C@@H]2C3C=CC(C4CC43)[C@@H]2C1=O)c1ccccc1Br` (stereo partly specified), for which the concentration for a half-maximal effect (EC50) with Vaccinia virus [1] worked out at 2300 nM; in the series on Monkeypox virus it was 3600 nM; in the series on Camelpox virus it was 3800 nM; in the series on Variola virus [3], 1400 nM; in the series on Variola virus [4], 3300 nM. In series [2], this compound registered a CC50 of over 100000 nM.

As to `Cn1cccc1C(=O)NN1C(=O)[C@@H]2C3C=CC(C4CC43)[C@@H]2C1=O` (stereo partly specified), the midpoint of the response in the series with Vaccinia virus [1], the EC50, lay at 15800 nM. The compound further had a CC50 in series [2] of over 100000 nM.

In the case of `O=C(NN1C(=O)[C@@H]2C3C=CC(C4CC43)[C@@H]2C1=O)c1ccc([N+](=O)[O-])cc1` (stereo partly specified), in the series on Vaccinia virus [1], the EC50 amounted to 20 nM. Also, the cytotoxic concentration (CC50) in series [2] is over 86000 nM.

In the case of `O=C(NN1C(=O)[C@@H]2C3C=CC(C4CC43)[C@@H]2C1=O)c1ccc(Cl)cc1` (stereo partly specified), the 50% effective concentration (EC50) in the series with Vaccinia virus [1] is 20 nM; in the series on Cowpox virus, 770 nM. Moreover, the CC50 in [2] is over 100000 nM.

For the compound `COc1ccc(C(=O)NN2C(=O)[C@@H]3C4C=CC(C5CC54)[C@@H]3C2=O)cc1` (stereo partly specified), it took 2200 nM to reach a half-maximal effect in the series on Vaccinia virus [1] (EC50). Besides, the CC50 in series [2] is over 100000 nM.

In the series on Vaccinia virus [1], `O=C(NN1C(=O)[C@@H]2C3C=CC(C4CC43)[C@@H]2C1=O)c1cccnc1` (stereo partly specified) gave an EC50 of 740 nM. For the same compound, the CC50 in [2] is over 100000 nM.
